Laboratory results as given in ChEMBL document CHEMBL5329167, “Design, synthesis and evaluation of halogenated phenazine antibacterial prodrugs targeting nitroreductase enzymes for activation” (RSC Med Chem, 2023).
In brackets after ≈: the same amount, converted by molar mass. Activity calls are given as the source filed them. No cut-off for these calls is given here.

How the values were obtained:
Staphylococcus aureus [1] = assay: Antibacterial activity against methicillin-resistant Staphylococcus aureus 1707 assessed as zone of inhibition at 10 mM incubated for 16 hrs by agar diffusion assay; type: functional
Outline: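 Modified Kirby-Bauer disk diffusion. 100 µL MRSA 1707 inoculum (OD₆₀₀ 0.7, ~10⁸ CFU) spread on LB agar and left 30 min. 10 µL of 10 mM DMSO compound solution then pipetted onto the plate. Incubation 16 h at 37 °C; zone of inhibition area (cm²) measured. Three independent experiments.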

[2] = system: Staphylococcus epidermidis; assay: Antibacterial activity against Staphylococcus epidermidis 12228 assessed as bacterial growth inhibition incubated for 16 hrs by CLSI based broth microdilution method; type: functional
Outline: (§1)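 CLSI broth microdilution in LB: eleven 2-fold serial dilutions, 0.10–100 µM. DMSO vehicle/negative control diluted from 0.5% v/v. Wells seeded with ~10⁵ cells from log-phase culture (OD₆₀₀ 0.6–0.8), held 16 h at 37 °C. MIC taken as the lowest concentration preventing growth by OD₆₀₀ turbidity. Minimum three independent experiments.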

Streptococcus pneumoniae = assay: Antibacterial activity against Streptococcus pneumoniae 6303 assessed as bacterial growth inhibition incubated for 16 hrs by CLSI based broth microdilution method; type: functional; outline: as §1
[3] = Metal chelating activity assessed as formation of phenazine-iron complex measured for 1 to 60 mins by UV-vis spectroscopy; conditions: time 1-60 min
Outline: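 Compound from a 10 mM DMSO stock diluted in DMSO in a cuvette, alone or with ammonium iron(II) sulfate hexahydrate (10 mM aqueous stock). Spectra of the compound-only cuvette and the iron-containing cuvette are compared by UV-vis spectrometry to judge phenazine–iron(II) complex formation.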

[4] = Cytotoxicity against HEK293 cells incubated for 48 hrs by MTT assay; type: toxicity, cell-based; conditions: human
Outline: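 HEK-293 cells (10⁴/well) in DMEM with 10% FBS, penicillin/streptomycin, settled overnight at 37 °C, 5% CO₂. Medium replaced with compound at 0.10–100 µM (2-fold steps); DMSO as negative control. After 48 h at 37 °C, MTT (5 mg/mL stock) added for 3 h. Formazan dissolved in DMSO, OD read at 570 nm. Eight replicates per treatment.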

[5] = system: Staphylococcus epidermidis; assay: Antibacterial activity against methicillin-resistant Staphylococcus epidermidis 35984 assessed as bacterial growth inhibition incubated for 16 hrs by CLSI based broth microdilution method; type: functional
Outline: (§2)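 Broth microdilution per CLSI in LB, eleven two-fold serial dilutions spanning 0.10 to 100 µM. Inoculum ~10⁵ cells/well from fresh log-phase culture (OD₆₀₀ 0.6–0.8). MIC taken as lowest concentration preventing growth after 16 h at 37 °C, read by OD₆₀₀ turbidity. DMSO vehicle control, top 0.5% v/v. At least three independent experiments.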

Enterococcus = assay: Antibacterial activity against vancomycin-resistant Enterococcus 700221 assessed as bacterial growth inhibition incubated for 16 hrs by CLSI based broth microdilution method; type: functional
Outline: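 Growth scored by OD₆₀₀ turbidity after 16 h at 37 °C; MIC is the lowest concentration preventing growth. DMSO vehicle control up to 0.5% v/v. Three or more independent experiments.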

Staphylococcus aureus [6] = assay: Antibacterial activity against methicillin-resistant Staphylococcus aureus BAA-1707 assessed as bacterial growth inhibition incubated for 16 hrs by CLSI based broth microdilution method; type: functional; outline: as §2
Staphylococcus aureus [7] = assay: Antibacterial activity against methicillin-resistant Staphylococcus aureus BAA-44 assessed as bacterial growth inhibition incubated for 16 hrs by CLSI based broth microdilution method; type: functional; outline: as §2
Enterococcus faecalis = assay: Antibacterial activity against Enterococcus faecalis OG1RF assessed as bacterial growth inhibition incubated for 16 hrs by CLSI based broth microdilution method; type: functional
Outline: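 Broth microdilution per CLSI in brain-heart infusion: eleven 2-fold dilutions spanning 0.10–100 µM, with DMSO vehicle/negative control topping at 0.5% v/v. Inoculum ~10⁵ cells/well from log-phase culture (OD₆₀₀ 0.6–0.8). 37 °C, 16 h. MIC is the lowest concentration preventing growth, read as OD₆₀₀ turbidity. At least three independent experiments.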

Staphylococcus aureus [8] = assay: Antibacterial activity against methicillin-resistant Staphylococcus aureus 1707 assessed as bacterial growth inhibition incubated for 16 hrs by CLSI based broth microdilution method; type: functional; outline: as §2
Staphylococcus aureus [9] = assay: Antibacterial activity against methicillin-resistant Staphylococcus aureus clinical isolate 2 assessed as bacterial growth inhibition incubated for 16 hrs by CLSI based broth microdilution method; type: functional
Staphylococcus aureus [10] = assay: Antibacterial activity against Staphylococcus aureus clinical isolate 129 assessed as bacterial growth inhibition incubated for 16 hrs by CLSI based broth microdilution method; type: functional
[11] = system: Staphylococcus epidermidis; assay: Antibacterial activity against Staphylococcus epidermidis clinical isolate CL-1 assessed as bacterial growth inhibition incubated for 16 hrs by CLSI based broth microdilution method; type: functional
Staphylococcus aureus [12] = assay: Antibacterial activity against Staphylococcus aureus clinical isolate 138 assessed as bacterial growth inhibition incubated for 16 hrs by CLSI based broth microdilution method; type: functional
Staphylococcus aureus [13] = assay: Antibacterial activity against Staphylococcus aureus clinical isolate 147 assessed as bacterial growth inhibition incubated for 16 hrs by CLSI based broth microdilution method; type: functional
Staphylococcus aureus [14] = assay: Antibacterial activity against Staphylococcus aureus clinical isolate 156 assessed as bacterial growth inhibition incubated for 16 hrs by CLSI based broth microdilution method; type: functional
Staphylococcus aureus [15] = assay: Antibacterial activity against methicillin-resistant Staphylococcus aureus clinical isolate 1 assessed as bacterial growth inhibition incubated for 16 hrs by CLSI based broth microdilution method; type: functional
[16] = Hemolytic activity against red blood cells (unknown origin) at 200 uM; type: toxicity, cell-based, Erythrocyte; conditions: read-out: Activity
[17] = Lipophilicity, LogP of compound in octanol-water mixture incubated for 1 hr by UV-vis spectroscopy; type: physicochemical
Outline: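 Shake-flask partition: compound in octanol (1% v/v DMSO) mixed with equal volume water, stirred vigorously, left 1 h at room temperature to separate. Octanol-phase concentration measured by UV-Vis at 370 or 380 nm against a serial-dilution standard curve. Water concentration obtained by mass balance; LogP = log10(Coct/Cw). Acetophenone as positive control. Three independent experiments.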

SMILES	diameter of the inhibition zone (DIZ) (Staphylococcus aureus [1]) [cm2]	MIC [2] [µM]	MIC (Streptococcus pneumoniae) [µM]	Activity [3]	CC50 at 48 h [4] [µM]	MIC [5] [µM]	MIC (Enterococcus) [µM]	MIC (Staphylococcus aureus [6]) [µM]	MIC (Staphylococcus aureus [7]) [µM]	MIC (Enterococcus faecalis) [µM]	MIC (Staphylococcus aureus [8]) [µM]	MIC (Staphylococcus aureus [9]) [µM]	MIC (Staphylococcus aureus [10]) [µM]	MIC [11] [µM]	MIC (Staphylococcus aureus [12]) [µM]	MIC (Staphylococcus aureus [13]) [µM]	MIC (Staphylococcus aureus [14]) [µM]	MIC (Staphylococcus aureus [15]) [µM]	hemolysis at 200 µM [16] [%]	logP at 1 h [17]
O=S(=O)(Cc1ccccc1)Oc1c(Br)cc(Br)c2nc3c(C(F)(F)F)cc(C(F)(F)F)cc3nc12	1.07	0.15 (≈ 0.0966 µg/mL)	0.2 (≈ 0.129 µg/mL)	inactive	3.6	1.56 (≈ 1 µg/mL)	0.78 (≈ 0.502 µg/mL)	> 100	18.8 (≈ 12.1 µg/mL)	0.39 (≈ 0.251 µg/mL)	> 100									
CC[C@H]1OC(=O)[C@H](C)[C@@H](O[C@H]2C[C@@](C)(OC)[C@@H](O)[C@H](C)O2)[C@H](C)[C@@H](O[C@@H]2O[C@H](C)C[C@H](N(C)C)[C@H]2O)[C@](C)(O)C[C@@H](C)C(=O)[C@H](C)[C@@H](O)[C@]1(C)O [ERYTHROMYCIN]												18.8 (≈ 13.8 µg/mL)	> 100	> 100	> 100	37.5 (≈ 27.5 µg/mL)	> 100	100 (≈ 73.4 µg/mL)		
O=[N+]([O-])c1ccc(CS(=O)(=O)Oc2c(Br)cc(Br)c3nc4cc(Cl)ccc4nc23)cc1	0.66	0.15 (≈ 0.0881 µg/mL)	0.15 (≈ 0.0881 µg/mL)	inactive	6.4	0.39 (≈ 0.229 µg/mL)	0.59 (≈ 0.347 µg/mL)	0.1 (≈ 0.0588 µg/mL)	0.15 (≈ 0.0881 µg/mL)	4.69 (≈ 2.76 µg/mL)	0.1 (≈ 0.0588 µg/mL)								< 1	
Cc1cccc2nc3c(O)c(Br)c(Cl)c(Br)c3nc12	3.85	0.1 (≈ 0.0402 µg/mL)	0.1 (≈ 0.0402 µg/mL)	inactive	18.3	0.1 (≈ 0.0402 µg/mL)	0.1 (≈ 0.0402 µg/mL)	0.1 (≈ 0.0402 µg/mL)	0.15 (≈ 0.0604 µg/mL)	0.39 (≈ 0.157 µg/mL)	0.1 (≈ 0.0402 µg/mL)	0.15 (≈ 0.0604 µg/mL)	0.1 (≈ 0.0402 µg/mL)	0.39 (≈ 0.157 µg/mL)	0.1 (≈ 0.0402 µg/mL)	0.1 (≈ 0.0402 µg/mL)	0.1 (≈ 0.0402 µg/mL)	0.1 (≈ 0.0402 µg/mL)	< 1	0.81
Oc1c(Br)cc(Br)c2nc3c(C(F)(F)F)cc(C(F)(F)F)cc3nc12	4.58	0.1 (≈ 0.049 µg/mL)	0.1 (≈ 0.049 µg/mL)	Active		0.05 (≈ 0.0245 µg/mL)	0.2 (≈ 0.098 µg/mL)	0.15 (≈ 0.0735 µg/mL)	0.15 (≈ 0.0735 µg/mL)	0.1 (≈ 0.049 µg/mL)	0.1 (≈ 0.049 µg/mL)								16.7	
O=S(=O)(Cc1ccccc1)Oc1c(Br)cc(Br)c2nc3cc(Cl)ccc3nc12	0	3.13 (≈ 1.7 µg/mL)	1.56 (≈ 0.847 µg/mL)	inactive	30.3		> 100	2.35 (≈ 1.28 µg/mL)		> 100	3.13 (≈ 1.7 µg/mL)									
Oc1c(Br)cc(Br)c2nc3cc(Cl)ccc3nc12	1.7	0.3 (≈ 0.117 µg/mL)	0.3 (≈ 0.117 µg/mL)	Active				0.075 (≈ 0.0291 µg/mL)	0.15 (≈ 0.0583 µg/mL)		0.1 (≈ 0.0388 µg/mL)								< 1	
Cc1cccc2nc3c(OS(=O)(=O)Cc4ccccc4)c(Br)c(Cl)c(Br)c3nc12	0	> 100	> 100	inactive	49.6	> 100	> 100	> 100	> 100	> 100	> 100		> 100	> 100	> 100	> 100	> 100			
